Data taken from ChEMBL document CHEMBL1821569, “Synthesis of novel 1,2,5-trisubstituted benzimidazoles as potential antitumor agents” (2011).

Tests used:
Format in all cases: functional
IGROV-1 = assay: Antitumor activity against human IGROV1 cells after 48 hrs by SRB assay; details: IGROV-1, 48 h; for CC50: read-out: LC50 (the source's name)
Outline: (§1)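 NCI 60-cell-line secondary screen. Cells were exposed continuously to drug for 48 h at five concentration levels (100, 10, 1.0, 0.1 and 0.01). Growth was estimated by sulforhodamine B protein staining. GI50 is the concentration giving a 50% reduction in net protein increase versus untreated control cells over the incubation. TGI (total growth inhibition) and LC50 (50% cell kill) were also derived.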

HCT-15 = assay: Antitumor activity against human HCT15 cells after 48 hrs by SRB assay; details: HCT-15, 48 h; outline: as §1
SW-620 = assay: Antitumor activity against human SW620 cells after 48 hrs by SRB assay; details: SW-620, 48 h; for CC50: read-out: LC50 (the source's name)
Outline: (§2)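 NCI 60-cell-line secondary screen. Continuous 48 h exposure at five concentration levels. Cell growth estimated by sulforhodamine B protein staining. GI50 taken as the concentration giving 50% reduction in net protein increase relative to untreated control cells over the incubation. TGI (total growth inhibition) and LC50 (50% cell kill) were also derived.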

CCRF-CEM = assay: Antitumor activity against human CCRF-CEM cells after 48 hrs by SRB assay; details: for CC50: read-out: LC50 (the source's name); outline: as §1
RPMI-8226 = assay: Antitumor activity against human RPMI8226 cells after 48 hrs by SRB assay; details: RPMI-8226, 48 h; for CC50: read-out: LC50 (the source's name); outline: as §1
SK-MEL-5 = assay: Antitumor activity against human SK-MEL-5 cells after 48 hrs by SRB assay; details: SK-MEL-5, 48 h; for CC50: read-out: LC50 (the source's name); outline: as §1
SNB-75 = assay: Antitumor activity against human SNB75 cells after 48 hrs by SRB assay; details: SNB-75, 48 h; for CC50: read-out: LC50 (the source's name); outline: as §1
OVCAR-4 = assay: Antitumor activity against human OVCAR4 cells after 48 hrs by SRB assay; details: OVCAR-4, 48 h; for CC50: read-out: LC50 (the source's name); outline: as §1
MDA-MB-435 = assay: Antitumor activity against human MDA-MB-435 cells after 48 hrs by SRB assay; details: MDA-MB-435, 48 h; for CC50: read-out: LC50 (the source's name); outline: as §1
RXF 393 = assay: Antitumor activity against human RXF393 cells after 48 hrs by SRB assay; details: RXF 393, 48 h; for CC50: read-out: LC50 (the source's name); outline: as §1
SK-MEL-2 = assay: Antitumor activity against human SK-MEL-2 cells after 48 hrs by SRB assay; details: SK-MEL-2, 48 h; for CC50: read-out: LC50 (the source's name); outline: as §1
NCI-H522 = assay: Antitumor activity against human NCI-H522 cells after 48 hrs by SRB assay; details: NCI-H522, 48 h; outline: as §1
OVCAR-3 = assay: Antitumor activity against human OVCAR3 cells after 48 hrs by SRB assay; details: OVCAR-3, 48 h; for CC50: read-out: LC50 (the source's name); outline: as §1
SN12C = assay: Antitumor activity against human SN12C cells after 48 hrs by SRB assay; details: for CC50: read-out: LC50 (the source's name); outline: as §1
SF-539 = assay: Antitumor activity against human SF539 cells after 48 hrs by SRB assay; details: SF-539, 48 h; for CC50: read-out: LC50 (the source's name); outline: as §1
SK-OV-3 = assay: Antitumor activity against human SKOV3 cells after 48 hrs by SRB assay; details: SK-OV-3, 48 h; for CC50: read-out: LC50 (the source's name); outline: as §1
HL-60(TB) = assay: Antitumor activity against human HL-60(TB) cells after 48 hrs by SRB assay; details: HL-60, 48 h
Outline: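 NCI 60-cell-line secondary screen: continuous drug exposure for 48 h at five concentration levels (100, 10, 1.0, 0.1 and 0.01). Cell growth was estimated by sulforhodamine B (SRB) protein staining. GI50 is the concentration giving a 50% reduction in net protein increase relative to untreated control cells during the incubation. TGI and LC50 were derived from the same data.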

CAKI-1 = assay: Antitumor activity against human Caki1 cells after 48 hrs by SRB assay; details: CAKI-1, 48 h; for CC50: read-out: LC50 (the source's name); outline: as §1
NCI-H322M = assay: Antitumor activity against human NCI-H322M cells after 48 hrs by SRB assay; outline: as §1
LOX IMVI = assay: Antitumor activity against human LOXIMVI cells after 48 hrs by SRB assay; details: for CC50: read-out: LC50 (the source's name); outline: as §1
SF-268 = assay: Antitumor activity against human SF268 cells after 48 hrs by SRB assay; details: SF-268, 48 h; for CC50: read-out: LC50 (the source's name); outline: as §1
A498 = assay: Antitumor activity against human A498 cells after 48 hrs by SRB assay; details: A498, 48 h; for CC50: read-out: LC50 (the source's name); outline: as §1
MCF7 = assay: Antitumor activity against human MCF7 cells after 48 hrs by SRB assay; details: MCF7, 48 h; for CC50: read-out: LC50 (the source's name); outline: as §1
MOLT-4 = assay: Antitumor activity against human MOLT4 cells after 48 hrs by SRB assay; details: MOLT-4, 48 h; outline: as §1
NCI-H23 = assay: Antitumor activity against human NCI-H23 cells after 48 hrs by SRB assay; details: NCI-H23, 48 h; outline: as §1
BT-549 = assay: Antitumor activity against human BT549 cells after 48 hrs by SRB assay; details: BT-549, 48 h; for CC50: read-out: LC50 (the source's name); outline: as §1
UACC-257 = assay: Antitumor activity against human UACC257 cells after 48 hrs by SRB assay; details: UACC-257, 48 h; for CC50: read-out: LC50 (the source's name); outline: as §2
T47D = assay: Antitumor activity against human T47D cells after 48 hrs by SRB assay; details: for CC50: read-out: LC50 (the source's name); outline: as §2
U-251 = assay: Antitumor activity against human U251 cells after 48 hrs by SRB assay; details: U-251, 48 h; for CC50: read-out: LC50 (the source's name); outline: as §2

## COC(=O)c1ccc2c(c1)nc(-c1ccc(Cl)cc1)n2-c1cc(C(C)(C)C)[nH]n1
IGROV-1
  GI50: 3.64 µM
  TGI: 25 µM
  CC50: > 100 µM
HCT-15
  GI50: 4.36 µM
  LC50 (50% cell kill): > 100 µM
  TGI: > 100 µM
SW-620
  GI50: 3.24 µM
  TGI: > 100 µM
  CC50: > 100 µM
CCRF-CEM
  GI50: 4.91 µM
  TGI: > 100 µM
  CC50: > 100 µM
RPMI-8226
  GI50: 3.93 µM
  TGI: 19 µM
  CC50: > 100 µM
SK-MEL-5
  GI50: 2.02 µM
  TGI: 5.1 µM
  CC50: 0.186 µM
SNB-75
  GI50: 2.14 µM
  TGI: 12.6 µM
  CC50: > 100 µM
OVCAR-4
  GI50: 3.4 µM
  TGI: > 100 µM
  CC50: > 100 µM
MDA-MB-435
  GI50: 1.19 µM
  TGI: 5 µM
  CC50: 0.505 µM
RXF 393
  GI50: 1.57 µM
  TGI: 5.77 µM
  CC50: 0.569 µM
SK-MEL-2
  GI50: 3.89 µM
  TGI: 18.1 µM
  CC50: > 100 µM
NCI-H522
  GI50: 3.21 µM
  LC50 (50% cell kill): > 100 µM
  TGI: 20.3 µM
OVCAR-3
  GI50: 2.35 µM
  TGI: 6.13 µM
  CC50: 0.915 µM
SN12C
  GI50: 4.34 µM
  TGI: 27.7 µM
  CC50: > 100 µM
SF-539
  GI50: 2.54 µM
  TGI: 8.95 µM
  CC50: 0.521 µM
SK-OV-3
  GI50: 3.71 µM
  TGI: 31 µM
  CC50: > 100 µM
HL-60(TB)
  GI50: 4.03 µM
  LC50: > 100 µM
  TGI: 11.2 µM
CAKI-1
  GI50: 2.25 µM
  TGI: 12.8 µM
  CC50: > 100 µM
NCI-H322M
  GI50: 10.4 µM
  LC50 (50% cell kill): > 100 µM
  TGI: 86.4 µM
LOX IMVI
  GI50: 3.7 µM
  TGI: 14.5 µM
  CC50: 0.429 µM
SF-268
  GI50: 3.29 µM
  TGI: 17.8 µM
  CC50: > 100 µM
A498
  GI50: 2.26 µM
  TGI: 9.76 µM
  CC50: 0.858 µM
MCF7
  GI50: 2.79 µM
  TGI: 12.3 µM
  CC50: > 100 µM
MOLT-4
  GI50: 5.48 µM
  LC50 (50% net cell kill): > 100 µM
  TGI: > 100 µM
NCI-H23
  GI50: 3.42 µM
  LC50 (50% cell kill): > 100 µM
  TGI: 36 µM
BT-549
  GI50: 3.35 µM
  TGI: 11.2 µM
  CC50: 0.595 µM
UACC-257
  GI50: 4.97 µM
  TGI: 22.9 µM
  CC50: 0.967 µM
T47D
  GI50: 3.64 µM
  TGI: > 100 µM
  CC50: > 100 µM
U-251
  GI50: 4.13 µM
  TGI: 22.7 µM
  CC50: > 100 µM

## COC(=O)c1ccc2c(c1)nc(-c1cc3ccccc3[nH]c1=O)n2-c1cc(C(C)(C)C)[nH]n1
IGROV-1
  GI50: 0.965 µM
  TGI: > 100 µM
  CC50: > 100 µM
HCT-15
  LC50 (50% cell kill): > 100 µM
  TGI: > 100 µM
SW-620
  TGI: > 100 µM
  CC50: > 100 µM
CCRF-CEM
  GI50: 0.585 µM
  TGI: > 100 µM
  CC50: > 100 µM
RPMI-8226
  GI50: 0.167 µM
  TGI: 0.987 µM
  CC50: > 100 µM
SK-MEL-5
  GI50: 2.3 µM
  TGI: > 100 µM
  CC50: > 100 µM
SNB-75
  GI50: 5.42 µM
  TGI: 41.5 µM
  CC50: > 100 µM
OVCAR-4
  TGI: > 100 µM
  CC50: > 100 µM
MDA-MB-435
  TGI: > 100 µM
  CC50: > 100 µM
RXF 393
  GI50: 2.16 µM
  TGI: 8.86 µM
  CC50: > 100 µM
SK-MEL-2
  GI50: 2.25 µM
  TGI: > 100 µM
  CC50: > 100 µM
NCI-H522
  GI50: 0.928 µM
  LC50 (50% cell kill): > 100 µM
  TGI: > 100 µM
OVCAR-3
  GI50: 6.27 µM
  TGI: > 100 µM
  CC50: > 100 µM
SN12C
  GI50: 5.61 µM
  TGI: > 100 µM
  CC50: > 100 µM
SF-539
  GI50: 4.12 µM
  TGI: > 100 µM
  CC50: > 100 µM
SK-OV-3
  GI50: 28.5 µM
  TGI: > 100 µM
  CC50: > 100 µM
HL-60(TB)
  GI50: 0.322 µM
  LC50: > 100 µM
CAKI-1
  GI50: 0.476 µM
  TGI: 90.5 µM
  CC50: > 100 µM
NCI-H322M
  GI50: 0.929 µM
  LC50 (50% cell kill): > 100 µM
  TGI: > 100 µM
LOX IMVI
  GI50: 1.24 µM
  CC50: > 100 µM
SF-268
  GI50: 2.13 µM
  TGI: 91.9 µM
  CC50: > 100 µM
A498
  GI50: 13.6 µM
  TGI: 76.9 µM
  CC50: > 100 µM
MCF7
  GI50: > 100 µM
  TGI: > 100 µM
  CC50: > 100 µM
MOLT-4
  GI50: 0.445 µM
  LC50 (50% net cell kill): > 100 µM
  TGI: > 100 µM
NCI-H23
  GI50: 2.78 µM
  LC50 (50% cell kill): > 100 µM
  TGI: > 100 µM
BT-549
  GI50: 4.88 µM
  TGI: 66.2 µM
  CC50: > 100 µM
UACC-257
  TGI: > 100 µM
  CC50: > 100 µM
T47D
  GI50: > 100 µM
  TGI: > 100 µM
  CC50: > 100 µM
U-251
  GI50: 0.652 µM
  TGI: > 100 µM
  CC50: > 100 µM
